For experiment [1], the target named is DNA polymerase (Drosophila melanogaster) (UniProt Q9GV40). Briefly: Inhibition of fruit fly DNA polymerase epsilon at 200 uM. Put shortly: (§1)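 Compound dissolved in DMSO and sonicated 30 s, then held with each polymerase (final 0.05 U) in 50 mM Tris-HCl pH 7.5, 1 mM DTT, 50% glycerol, 0.1 mM EDTA at 0 °C for 10 min. Reaction with poly(dA)/oligo(dT)12-18 and dTTP ran 60 min at 37 °C (Taq at 74 °C). Activity relative to no-compound control; means ± SEM, four independent experiments.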

In experiment [2] the target is T1, DNA polymerase eta (Homo sapiens) (UniProt Q9Y253).
T1 sequence (whole entry): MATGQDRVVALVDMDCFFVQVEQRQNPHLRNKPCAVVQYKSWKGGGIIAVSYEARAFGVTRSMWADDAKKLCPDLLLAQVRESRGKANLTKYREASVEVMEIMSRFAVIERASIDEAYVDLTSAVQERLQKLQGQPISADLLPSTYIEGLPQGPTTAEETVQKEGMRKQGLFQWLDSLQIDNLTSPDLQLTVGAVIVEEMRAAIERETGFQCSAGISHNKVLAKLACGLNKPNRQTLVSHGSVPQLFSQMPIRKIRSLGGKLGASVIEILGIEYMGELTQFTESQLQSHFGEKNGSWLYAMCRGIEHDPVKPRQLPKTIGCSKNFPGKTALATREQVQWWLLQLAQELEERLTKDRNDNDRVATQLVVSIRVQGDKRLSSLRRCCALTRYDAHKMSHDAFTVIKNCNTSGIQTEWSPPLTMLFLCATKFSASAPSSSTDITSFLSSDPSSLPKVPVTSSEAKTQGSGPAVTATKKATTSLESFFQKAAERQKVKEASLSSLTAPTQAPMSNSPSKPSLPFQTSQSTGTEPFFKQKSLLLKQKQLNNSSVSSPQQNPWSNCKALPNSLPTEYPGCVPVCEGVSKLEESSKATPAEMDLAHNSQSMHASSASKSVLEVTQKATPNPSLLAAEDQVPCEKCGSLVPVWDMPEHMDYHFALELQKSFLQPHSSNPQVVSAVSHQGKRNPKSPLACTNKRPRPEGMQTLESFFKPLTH
Briefly: Inhibition of human DNA polymerase eta at 200 uM. Put shortly:
as §1

A further experiment is filed under the species Mus musculus. Put plainly: Inhibition of mouse inosine 5-monophosphate dehydrogenase type 2 at 200 uM. Put shortly:
(§2)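 Each enzyme (0.05 U) was incubated with 200 μM compound. Activity was expressed as a percentage of the activity without compound (100%). Means ± SEM of four independent experiments.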

In a further experiment the test system is Escherichia coli. Put plainly: Inhibition of Escherichia coli T4 DNA polymerase at 200 uM. Put shortly:
as §1

The species named for experiment [3] is Homo sapiens. Briefly: Inhibition of human telomerse at 200 uM. Put shortly: as §2
The target of experiment [4] is T2, DNA polymerase lambda (Homo sapiens) (UniProt Q9UGP5).
T2 sequence (whole entry): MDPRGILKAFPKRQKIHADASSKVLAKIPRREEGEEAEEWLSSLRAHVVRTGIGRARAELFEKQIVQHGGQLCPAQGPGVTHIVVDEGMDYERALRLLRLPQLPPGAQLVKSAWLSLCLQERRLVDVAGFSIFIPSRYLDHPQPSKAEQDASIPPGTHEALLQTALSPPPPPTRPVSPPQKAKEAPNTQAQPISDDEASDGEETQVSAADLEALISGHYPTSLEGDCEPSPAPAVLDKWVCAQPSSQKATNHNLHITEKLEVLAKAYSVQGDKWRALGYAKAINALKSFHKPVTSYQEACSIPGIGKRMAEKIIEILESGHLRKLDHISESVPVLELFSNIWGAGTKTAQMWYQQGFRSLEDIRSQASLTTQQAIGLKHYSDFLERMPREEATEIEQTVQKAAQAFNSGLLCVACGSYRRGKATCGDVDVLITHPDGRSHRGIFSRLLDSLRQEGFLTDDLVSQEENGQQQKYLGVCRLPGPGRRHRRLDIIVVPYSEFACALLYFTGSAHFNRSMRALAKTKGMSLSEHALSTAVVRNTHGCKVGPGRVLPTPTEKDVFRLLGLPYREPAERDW
Briefly: Inhibition of human DNA polymerase lambda at 200 uM. Put shortly: as §1

The species named for a further experiment is Bos taurus. Briefly: Inhibition of bovine deoxyribonuclease 1 at 200 uM. Put shortly:
as §2

Experiment [5] deals with T4 polynucleotide kinase (Bacteriophage T4). Put plainly: Inhibition of T4 polynucleotide kinase at 200 uM.
For experiment [6], the species on record is Homo sapiens. Put plainly: Inhibition of human topoisomerase type 1 at 200 uM. Put shortly:
as §2

The subject of experiment [7] is Brassica oleracea var. botrytis. Briefly: Inhibition of cauliflower DNA polymerase epsilon at 200 uM. Put shortly: as §1

Active and inactive are the calls of the source. The calls are words filed in the database; no cut-off is given here.

Sequence of DNA polymerase (Drosophila melanogaster) (Q9GV40 as listed by the source): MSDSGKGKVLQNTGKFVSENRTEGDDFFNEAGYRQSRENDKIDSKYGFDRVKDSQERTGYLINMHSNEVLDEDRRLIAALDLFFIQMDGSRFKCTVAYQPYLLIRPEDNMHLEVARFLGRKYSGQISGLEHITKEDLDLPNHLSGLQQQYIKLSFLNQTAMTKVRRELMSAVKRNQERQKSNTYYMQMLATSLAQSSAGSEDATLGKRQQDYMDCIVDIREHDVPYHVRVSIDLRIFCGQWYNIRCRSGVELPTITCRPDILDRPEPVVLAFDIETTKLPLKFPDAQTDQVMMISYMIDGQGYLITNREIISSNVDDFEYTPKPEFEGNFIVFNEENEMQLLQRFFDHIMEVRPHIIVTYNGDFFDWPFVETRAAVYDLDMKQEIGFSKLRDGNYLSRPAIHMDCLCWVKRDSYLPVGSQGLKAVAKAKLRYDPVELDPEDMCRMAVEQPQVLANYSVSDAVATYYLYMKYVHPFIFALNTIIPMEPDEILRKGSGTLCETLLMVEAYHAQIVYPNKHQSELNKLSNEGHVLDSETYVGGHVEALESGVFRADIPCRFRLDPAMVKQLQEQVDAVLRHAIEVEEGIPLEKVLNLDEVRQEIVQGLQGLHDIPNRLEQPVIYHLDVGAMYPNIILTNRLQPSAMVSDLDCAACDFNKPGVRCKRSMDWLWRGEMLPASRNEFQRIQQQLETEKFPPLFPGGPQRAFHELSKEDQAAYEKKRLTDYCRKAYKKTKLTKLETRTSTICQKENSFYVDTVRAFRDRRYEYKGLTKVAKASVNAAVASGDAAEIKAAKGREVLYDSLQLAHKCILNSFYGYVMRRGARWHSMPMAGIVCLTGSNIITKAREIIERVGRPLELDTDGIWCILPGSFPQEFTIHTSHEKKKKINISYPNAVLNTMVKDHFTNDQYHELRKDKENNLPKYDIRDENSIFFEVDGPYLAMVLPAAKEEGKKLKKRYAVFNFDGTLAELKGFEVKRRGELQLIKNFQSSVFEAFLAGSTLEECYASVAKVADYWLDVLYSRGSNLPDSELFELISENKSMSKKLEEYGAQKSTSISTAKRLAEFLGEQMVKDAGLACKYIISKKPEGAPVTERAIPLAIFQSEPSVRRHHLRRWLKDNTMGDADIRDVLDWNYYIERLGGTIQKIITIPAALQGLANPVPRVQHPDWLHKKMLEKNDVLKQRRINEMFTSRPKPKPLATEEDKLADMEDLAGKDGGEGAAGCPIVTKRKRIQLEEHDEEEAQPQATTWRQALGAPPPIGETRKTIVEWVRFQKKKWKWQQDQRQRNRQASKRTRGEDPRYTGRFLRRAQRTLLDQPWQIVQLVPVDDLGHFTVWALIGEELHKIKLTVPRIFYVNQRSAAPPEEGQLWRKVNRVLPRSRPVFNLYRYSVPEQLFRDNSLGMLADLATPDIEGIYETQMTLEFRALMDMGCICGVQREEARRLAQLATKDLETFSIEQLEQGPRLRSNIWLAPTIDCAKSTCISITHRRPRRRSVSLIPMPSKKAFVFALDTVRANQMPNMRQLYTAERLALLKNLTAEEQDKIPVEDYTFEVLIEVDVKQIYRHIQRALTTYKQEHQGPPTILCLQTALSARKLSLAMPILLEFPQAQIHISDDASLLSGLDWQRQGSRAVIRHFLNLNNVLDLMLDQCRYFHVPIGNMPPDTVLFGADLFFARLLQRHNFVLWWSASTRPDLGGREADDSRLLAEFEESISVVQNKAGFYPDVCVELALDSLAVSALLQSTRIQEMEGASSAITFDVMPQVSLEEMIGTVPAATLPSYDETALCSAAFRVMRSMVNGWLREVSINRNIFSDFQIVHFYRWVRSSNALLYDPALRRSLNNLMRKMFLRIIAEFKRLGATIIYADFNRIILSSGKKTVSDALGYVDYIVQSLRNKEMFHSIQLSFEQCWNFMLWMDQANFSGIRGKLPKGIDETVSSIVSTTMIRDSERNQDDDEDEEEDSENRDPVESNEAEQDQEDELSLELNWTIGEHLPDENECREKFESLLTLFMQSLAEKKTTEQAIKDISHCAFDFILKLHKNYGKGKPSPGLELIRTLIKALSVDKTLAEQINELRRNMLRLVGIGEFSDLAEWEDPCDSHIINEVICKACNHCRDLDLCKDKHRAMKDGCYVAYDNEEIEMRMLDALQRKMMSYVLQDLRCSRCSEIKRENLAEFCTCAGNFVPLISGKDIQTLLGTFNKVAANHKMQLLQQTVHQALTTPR

For the molecule `C/C(=C\CC[C@H](C)C(=O)O)[C@H]1CC[C@H](C(=O)O)CC1`, the result (in experiment [1]; in [2]; in the experiment listed under Mus musculus; in the experiment with Escherichia coli; in the experiment filed under Homo sapiens [3]; in the experiment listed under Bos taurus) was inactive. Further, the result (in experiment [5]; in the experiment listed under Homo sapiens [6]; in [7]) was inactive. Also, the outcome in experiment [4] was Active.

These data come from ChEMBL document CHEMBL1157184, “Hymenoic acid, a novel specific inhibitor of human DNA polymerase lambda from a fungus of Hymenochaetaceae sp” (Bioorg Med Chem, 2008).
